Source: ChEMBL document CHEMBL3739314, “Discovery of Nanomolar Dengue and West Nile Virus Protease Inhibitors Containing a 4-Benzyloxyphenylglycine Residue” (J Med Chem, 2015)
Activity calls are given as the source filed them. The rule behind the calls is not given here.

What was measured:
[1] = target: Prothrombin (Homo sapiens) (UniProt P00734); test: Inhibition of thrombin (unknown origin) using Boc-Val-Pro-Arg-AMC as substrate at 25 uM preincubated with protein for 15 mins followed by substrate addition measured for 10 mins by continuous fluorimetric assay relative to control
[2] = Inhibition of West Nile virus NS2B-NS3 protease using 2-Abz-Gly-Leu-Lys-Arg-Gly-Gly-[…]-Tyr-NH2 as substrate preincubated with protein for 15 mins followed by substrate addition measured for 15 mins by FRET assay
In short: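 WNV NS2B-NS3 linked construct at 75 nM (40 nM in one case) in pH 9 Tris buffer, preincubated 15 min with eight inhibitor concentrations (ranges 0–1 up to 0–50 μM). Substrate was 50 μM, with FRET readout over 15 min. IC50 was fitted from triplicates.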

[3] = target: Trypsin (Homo sapiens) (UniProt P07477+P07478+P35030); test: Inhibition of trypsin (unknown origin) using Boc-Val-Pro-Arg-AMC as substrate at 25 uM preincubated with protein for 15 mins followed by substrate addition by continuous fluorimetric assay relative to control
[4] = Inhibition of Dengue virus serotype-2 NS2B-NS3 protease using 2-Abz-Nle-Lys-Arg-Arg-Ser-(3-NO2)-Tyr-NH2 as substrate preincubated with protein for 15 mins followed by substrate addition measured for 15 mins by FRET assay; parameters: species or system dengue virus type 2
In short: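 DENV-2 NS2B-NS3 linked construct at 30 nM (15 nM in some cases), same pH 9 Tris buffer, 15 min preincubation and FRET read-out. Eight inhibitor concentrations spanned 0–1, 0–2, 0–6 or 0–50 μM, with substrate at 50 μM. IC50 was fitted from triplicates.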

[5] = tested on: West Nile virus; test: Inhibition of West Nile virus NS2B-NS3 protease using 2-Abz-Gly-Leu-Lys-Arg-Gly-Gly-[…]-Tyr-NH2 as substrate at 50 uM preincubated with protein for 15 mins followed by substrate addition measured for 15 mins by FRET assay
In short: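 Linked WNV NS2B-NS3 protease (150 nM) was preincubated 15 min with inhibitor (50 μM final) in 50 mM Tris-HCl pH 9, 10% ethylene glycol, 0.0016% Brij 58. […] Percent inhibition was taken from the slope relative to the no-inhibitor control, in triplicate.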

[6] = Retention time of compound by RP-HPLC analysis; type: physicochemical
[7] = tested on: dengue virus type 2; test: Antiviral activity against Dengue virus serotype-2 infected in African green monkey Vero cells after 7 days by virus yield reduction assay; type: functional, organism-based
[8] = Cytotoxicity against human HuH7 cells infected with Dengue virus serotype-2 assessed as cell viability after 48 hrs by Cell-Titer-Glo luminescent viability assay; type: cell-based, Huh-7
In short: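 Huh-7 cells (10^4/well) were seeded in DMEM + 10% FBS overnight, then infected with WT DENV-2 (MOI 1) in the presence of compound, triplicate per concentration. After 48 h at 37 °C, medium was replaced with fresh DMEM and viability was read by CellTiter-Glo luminescence. CC50 was determined.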

N=C(N)NCCC[C@H](NC(=O)c1cc(-c2ccccc2)cs1)C(=O)N[C@@H](CCCCN)C(=O)N[C@@H](C(N)=O)c1ccc(OCc2c(Cl)cccc2Cl)cc1
inhibition [1]: inactive | IC50 [2]: 221 nM | inhibition [3]: inactive | IC50 [4]: 129 nM | inhibition [5]: 98%

N=C(N)NCCC[C@H](NC(=O)c1sccc1Cl)C(=O)N[C@@H](CCCCN)C(=O)N[C@@H](C(N)=O)c1ccc(OCc2ccc(Cl)cc2)cc1
inhibition [1]: inactive | IC50 [2]: 821 nM | inhibition [3]: inactive | IC50 [4]: 120 nM | inhibition [5]: 99.3%

COc1cccc(COc2ccc([C@@H](NC(=O)[C@H](CCCCN)NC(=O)[C@H](CCCNC(=N)N)NC(=O)c3nccs3)C(N)=O)cc2)c1
inhibition [1]: inactive | IC50 [2]: 273 nM | inhibition [3]: inactive | IC50 [4]: 47 nM | inhibition [5]: 100%

CC(C)(C)c1ccc(COc2ccc([C@@H](NC(=O)[C@H](CCCCN)NC(=O)[C@H](CCCNC(=N)N)NC(=O)c3sccc3Cl)C(N)=O)cc2)cc1
inhibition [1]: inactive | inhibition [3]: inactive | IC50 [4]: 121 nM | inhibition [5]: 85.2%

N=C(N)NCCC[C@H](NC(=O)c1cccs1)C(=O)N[C@@H](CCCCN)C(=O)N[C@@H](C(N)=O)c1ccc(OCc2ccc(F)cc2)cc1
inhibition [1]: inactive | IC50 [2]: 216 nM | inhibition [3]: inactive | IC50 [4]: 61 nM | inhibition [5]: 101%

N=C(N)NCCC[C@H](NC(=O)c1cc2sccc2s1)C(=O)N[C@@H](CCCCN)C(=O)N[C@@H](C(N)=O)c1ccc(OCc2ccccc2C(F)(F)F)cc1
inhibition [1]: inactive | inhibition [3]: inactive | IC50 [4]: 197 nM | inhibition [5]: 97.5%

N=C(N)NCCC[C@H](NC(=O)c1ccccc1)C(=O)N[C@@H](CCCCN)C(=O)N[C@@H](C(N)=O)c1ccc(OCc2ccc(C(F)(F)F)cc2)cc1
inhibition [1]: < 30% | IC50 [2]: 224 nM | IC50 [4]: 69 nM | inhibition [5]: 99.7%

N=C(N)NCCC[C@H](NC(=O)c1ccccc1)C(=O)N[C@@H](CCCCN)C(=O)N[C@@H](C(N)=O)c1ccc(OCc2ccc(Cl)c(Cl)c2)cc1
inhibition [1]: < 30% | IC50 [2]: 615 nM | IC50 [4]: 177 nM | inhibition [5]: 97.8%

N=C(N)NCCC[C@H](NC(=O)/C=C/c1ccccc1)C(=O)N[C@@H](CCCCN)C(=O)N[C@@H](C(N)=O)c1ccc(OCc2ccccc2)cc1
inhibition [1]: < 30% | IC50 [2]: 561 nM | IC50 [4]: 323 nM | inhibition [5]: 99.7%

N=C(N)NCCC[C@H](NC(=O)c1cccs1)C(=O)N[C@@H](CCCCN)C(=O)N[C@@H](C(N)=O)c1ccc(OCc2ccc(Br)cc2)cc1
inhibition [1]: inactive | IC50 [2]: 150 nM | inhibition [3]: inactive | IC50 [4]: 71 nM | inhibition [5]: 99.2%

N=C(N)NCCC[C@H](NC(=O)c1ccco1)C(=O)N[C@@H](CCCCN)C(=O)N[C@@H](C(N)=O)c1ccc(OCc2ccccc2)cc1
inhibition [1]: < 30% | IC50 [2]: 507 nM | IC50 [4]: 479 nM | inhibition [5]: 98.1%

N=C(N)NCCC[C@H](NC(=O)c1ccccc1)C(=O)N[C@@H](CCCCN)C(=O)N[C@@H](C(N)=O)c1ccc(OCc2c(Cl)cccc2Cl)cc1
inhibition [1]: < 30% | IC50 [2]: 493 nM | IC50 [4]: 151 nM | inhibition [5]: 101%

N=C(N)NCCC[C@H](NC(=O)c1cccs1)C(=O)N[C@@H](CCCCN)C(=O)N[C@@H](C(N)=O)c1ccc(OCc2ccccc2)cc1
inhibition [1]: < 30% | IC50 [2]: 296 nM | IC50 [4]: 109 nM | inhibition [5]: 98%

N=C(N)NCCC[C@H](NC(=O)c1ccc(Cl)s1)C(=O)N[C@@H](CCCCN)C(=O)N[C@@H](C(N)=O)c1ccc(OCc2ccccc2)cc1
inhibition [1]: < 30% | IC50 [2]: 457 nM | IC50 [4]: 177 nM | inhibition [5]: 98.4%

N=C(N)NCCC[C@H](NC(=O)c1ccccc1)C(=O)N[C@@H](CCCCN)C(=O)N[C@@H](C(N)=O)c1ccc(OCc2ccccc2Cl)cc1
inhibition [1]: < 30% | IC50 [2]: 406 nM | IC50 [4]: 321 nM | inhibition [5]: 98.1%

N=C(N)NCCC[C@H](NC(=O)c1cc2ccccc2s1)C(=O)N[C@@H](CCCCN)C(=O)N[C@@H](C(N)=O)c1ccc(OCc2c(Cl)cccc2Cl)cc1
inhibition [1]: inactive | inhibition [3]: inactive | IC50 [4]: 183 nM | inhibition [5]: 95.9%

CC(C)(C)c1ccc(COc2ccc([C@@H](NC(=O)[C@H](CCCCN)NC(=O)[C@H](CCCNC(=N)N)NC(=O)c3cc4sccc4s3)C(N)=O)cc2)cc1
inhibition [1]: inactive | IC50 [2]: 15900 nM | inhibition [3]: inactive | IC50 [4]: 157 nM | inhibition [5]: 94.1%

N=C(N)NCCC[C@H](NC(=O)c1cccs1)C(=O)N[C@@H](CCCCN)C(=O)N[C@@H](C(N)=O)c1ccc(OCC(=O)c2ccc(Br)cc2)cc1
inhibition [1]: inactive | IC50 [2]: 487 nM | inhibition [3]: 59% | IC50 [4]: 148 nM | inhibition [5]: 99.4%

N=C(N)NCCC[C@H](NC(=O)/C=C/c1ccc(Cl)cc1)C(=O)N[C@@H](CCCCN)C(=O)N[C@@H](C(N)=O)c1ccc(OCc2ccccc2)cc1
inhibition [1]: < 30% | IC50 [2]: 368 nM | IC50 [4]: 721 nM | inhibition [5]: 99.4%

N=C(N)NCCC[C@H](NC(=O)c1cc2ccccc2s1)C(=O)N[C@@H](CCCCN)C(=O)N[C@@H](C(N)=O)c1ccc(OCc2ccccc2C(F)(F)F)cc1
inhibition [1]: inactive | inhibition [3]: inactive | IC50 [4]: 243 nM | inhibition [5]: 93.1%

N=C(N)NCCC[C@H](NC(=O)c1cc2ccccc2s1)C(=O)N[C@@H](CCCCN)C(=O)N[C@@H](C(N)=O)c1ccc(OCc2ccccc2)cc1
Retention_time [6]: 3.13 min | EC50 [7]: 20400 nM | CC50 at 48 h [8]: > 100000 nM | inhibition [1]: < 30% | IC50 [4]: 451 nM | inhibition [5]: 97.1%

N=C(N)NCCC[C@H](NC(=O)c1ccccc1)C(=O)N[C@@H](CCCCN)C(=O)N[C@@H](C(N)=O)c1ccc(OCc2cccc(Cl)c2)cc1
inhibition [1]: < 30% | IC50 [2]: 321 nM | IC50 [4]: 186 nM | inhibition [5]: 102%

N=C(N)NCCC[C@H](NC(=O)c1nccs1)C(=O)N[C@@H](CCCCN)C(=O)N[C@@H](C(N)=O)c1ccc(OCc2ccccc2)cc1
inhibition [1]: < 30% | IC50 [2]: 158 nM | IC50 [4]: 99 nM | inhibition [5]: 98.8%

COc1cccc(COc2ccc([C@@H](NC(=O)[C@H](CCCCN)NC(=O)[C@H](CCCNC(=N)N)NC(=O)c3ccccc3)C(N)=O)cc2)c1
inhibition [1]: < 30% | IC50 [2]: 804 nM | IC50 [4]: 147 nM | inhibition [5]: 99%

N=C(N)NCCC[C@H](NC(=O)c1cc2sccc2s1)C(=O)N[C@@H](CCCCN)C(=O)N[C@@H](C(N)=O)c1ccc(OCc2ccc(Cl)cc2)cc1
inhibition [1]: inactive | inhibition [3]: inactive | IC50 [4]: 170 nM | inhibition [5]: 93.8%

N=C(N)NCCC[C@H](NC(=O)c1nccs1)C(=O)N[C@@H](CCCCN)C(=O)N[C@@H](C(N)=O)c1ccc(OCc2c(Cl)cccc2Cl)cc1
inhibition [1]: inactive | IC50 [2]: 166 nM | inhibition [3]: inactive | IC50 [4]: 50 nM | inhibition [5]: 99.1%

N=C(N)NCCC[C@H](NC(=O)c1ccc(Cl)s1)C(=O)N[C@@H](CCCCN)C(=O)N[C@@H](C(N)=O)c1ccc(OCc2ccc(Cl)cc2)cc1
inhibition [1]: inactive | IC50 [2]: 371 nM | inhibition [3]: inactive | IC50 [4]: 111 nM | inhibition [5]: 99.6%

N=C(N)NCCC[C@H](NC(=O)c1ccccc1F)C(=O)N[C@@H](CCCCN)C(=O)N[C@@H](C(N)=O)c1ccc(OCc2ccccc2)cc1
inhibition [1]: < 30% | IC50 [2]: 1290 nM | IC50 [4]: 340 nM | inhibition [5]: 100%

N=C(N)NCCC[C@H](NC(=O)c1ccccc1)C(=O)N[C@@H](CCCCN)C(=O)N[C@@H](C(N)=O)c1ccc(OCC(=O)c2ccccc2)cc1
inhibition [1]: < 30% | IC50 [2]: 508 nM | IC50 [4]: 486 nM | inhibition [5]: 98.8%

N=C(N)NCCC[C@H](NC(=O)c1ccsc1)C(=O)N[C@@H](CCCCN)C(=O)N[C@@H](C(N)=O)c1ccc(OCc2ccccc2)cc1
inhibition [1]: < 30% | IC50 [2]: 490 nM | IC50 [4]: 179 nM | inhibition [5]: 98.2%

N=C(N)NCCC[C@H](NC(=O)c1ccccc1)C(=O)N[C@@H](CCCCN)C(=O)N[C@@H](C(N)=O)c1ccc(OCc2ccc(F)cc2)cc1
inhibition [1]: < 30% | IC50 [2]: 349 nM | IC50 [4]: 196 nM | inhibition [5]: 100%

N=C(N)NCCC[C@H](NC(=O)C1CC1)C(=O)N[C@@H](CCCCN)C(=O)N[C@@H](C(N)=O)c1ccc(OCc2ccccc2)cc1
inhibition [1]: < 30% | IC50 [2]: 1660 nM | IC50 [4]: 805 nM | inhibition [5]: 100%
